The first data set concerns J774.1. The data set is described as follows: Inhibition of LPS-induced NO production in mouse J774.1 cells after 24 hrs by Griess reagent assay. It is filed as functional, cell-based. Particulars: J774.1, 24 h; call rule not given here. An outline of the steps:
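J774.1 cells grown in RPMI 1640 with penicillin G, streptomycin and 10% FCS, seeded at 1 × 10⁵ cells/well and left to adhere for 2 h at 37 °C, 5% CO₂. Fresh medium with LPS (10 µg/mL) plus compound was then added for 24 h. Supernatant nitrite was read with Griess reagent (10 min, room temperature, A550), medium-blank corrected, and compared with an LPS-only control. IC50 taken from the mean of four determinations.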
(In general: Nitrite, measured by Griess reagent, commonly stands in for NO production.)
Usually IC50 stands for the midpoint of a concentration-inhibition curve. High values mean a need for much substance, low ones inhibition by little substance. With `COc1ccc2c(c1O)O[C@@H]1c3ccc(O)cc3OC[C@H]21`, the IC50 amounted to 3.4 µM.

In the case of `COc1ccc2c(c1)O[C@H]1c3ccc(O)c(O)c3OC[C@@H]21`, the half-inhibitory concentration (IC50) was 5.4 µM.

In turn, `C=C[C@H](C1=CC(=O)C(OC)=CC1=O)c1ccccc1` returned an IC50 of 10.2 µM. Against the preceding compound, the IC50 is about 1.9-fold higher.

Compound `C=C[C@@H](c1ccccc1)c1ccc(O)c(O)c1` showed an IC50 of 8.4 µM.

`C=C[C@@H](c1ccccc1)[C@@H]1C[C@@H](O)[C@@H](OC)C[C@@H]1O`: half-maximal inhibition (IC50) required 100 µM.

As for `C=CC(c1ccccc1)[C@@H]1C[C@@H](O)C=CC1=O` (stereo not given in full), half-maximal inhibition (IC50) was put at 0.5 µM.

For the compound `C=CC(c1ccccc1)[C@H]1C[C@@H](O)C=CC1=O` (stereo not given in full), 0.5 µM corresponded to half-maximal inhibition (IC50). That is a sub-micromolar value.

As to `C=C[C@@H](c1ccccc1)[C@@H]1C[C@@H](O)[C@@H](OC)CC1=O`, it took 13.2 µM to reach half-maximal inhibition (IC50).

Consider `C=C[C@H](c1ccccc1)[C@@H]1C[C@@H](O)[C@@H](OC)CC1=O`, for which 9.6 µM corresponded to half-maximal inhibition (IC50).

For the compound `C=CC(c1ccccc1)[C@H]1C[C@@H](O)C[C@@H](OC)C1=O` (stereo not given in full), the IC50 came out at 2.3 µM.

Turning to `C=C[C@@H](c1ccccc1)c1ccc(O)cc1O`, the IC50 came to 5.5 µM.

Regarding `COC1=CC(=O)CCC1(O)C/C=C/c1ccccc1` (stereo not given), the IC50 was determined as 19.2 µM. Compared with the last compound, the IC50 is about 3.5-fold higher.

In turn, `C=CC(c1ccccc1)[C@@H]1C[C@H](O)C(OC)=CC1=O` (stereo not given in full) yielded an IC50 of 48.5 µM.

Take `C=CC(c1ccccc1)[C@H]1C[C@@H](O)[C@@H](OC)CC1=O` (stereo not given in full): the IC50 was found to be 9.6 µM.

Take `O=C(/C=C/c1ccc(O)c(O)c1)OCCc1ccccc1` [CAFFEIC ACID PHENETHYL ESTER]: the IC50 came out at 4.8 µM.

For `COc1cc(O)c(C(=O)c2ccccc2)cc1O` [CEAROIN], the midpoint of inhibition, the IC50, lay at 15.4 µM.

As to `O=C(/C=C/c1ccc(O)cc1)c1ccc(O)cc1O` [ISOLIQUIRITIGENIN], the IC50 was found to be 29.3 µM.

As to `C=CC(c1ccccc1)c1cc(O)c(OC)cc1O` (stereo not given) [OBTUSAQUINOL], 6.3 µM corresponded to half-maximal inhibition (IC50).

System in the next data set: not listed separately
The data set is described as follows: Cytotoxicity against mouse J774.1 cells at > 50 uM by MTT assay. It counts as cell-based.
Conditions: not given
On the technique in general: Tetrazolium assays rely on reduction of a dye to a coloured formazan, in cell work by metabolically active cells.
`C=CC(c1ccccc1)[C@@H]1C[C@@H](O)C=CC1=O` (stereo not given in full): the outcome was Active.

As for `C=CC(c1ccccc1)[C@H]1C[C@@H](O)C=CC1=O` (stereo not given in full), the result was Active.
